Data published in ChEMBL document CHEMBL2203053, “DNA binding acridine-thiazolidinone agents affecting intracellular glutathione” (Bioorg Med Chem, 2012).
The source made the active and inactive calls. The calls are words filed in the database; no cut-off is given here.

Experiments:
[1] = system: HL-60; assay: Induction of cell death in human HL60 cells assessed as viable cells at 4 uM after 24 hrs by FDA/PI staining based flow cytometer (reference value: 90.16%); type: functional; conditions: HL-60, 24 h, read-out: Activity
[2] = system: HL-60; assay: Induction of necrosis in human HL60 cells assessed as cell shrinking at 2.5 uM after 24 hrs by propidium iodide staining based fluorescence microscopy; type: functional
[3] = system: Nucleic Acid; assay: Binding affinity to calf thymus DNA assessed as hypochromicity at 25 uM by UV-visible spectrophotometry; type: nucleic-acid assay; conditions: Bos taurus
Summary of the method: (§1)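 Absorption spectra were taken in 0.01 M Tris buffer, pH 7.4. Compounds were diluted from DMSO stock to a final 25 µM. Sonicated calf thymus DNA in TE buffer was added at 0–30 µM bp, with concentration set by A260. Shift of λmax (free vs bound) and % hypochromicity were recorded.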

[4] = system: HL-60; assay: Induction of cell death in human HL60 cells assessed as viable cells at 2 uM after 24 hrs by FDA/PI staining based flow cytometer (reference value: 90.16%); type: functional; conditions: HL-60, 24 h, read-out: Activity
[5] = system: HL-60; assay: Cell cycle arrest in human HL60 cells assessed as accumulation at G1 phase at 1 uM after 48 hrs by propidium iodide staining based flow cytometry (reference value: 48.14%); type: functional
[6] = system: HL-60; assay: Induction of cell death in human HL60 cells assessed as early apoptotic cells at 2 uM after 24 hrs by FDA/PI staining based flow cytometer (reference value: 3.96%); type: functional
[7] = system: HL-60; assay: Induction of oxidative stress in human HL60 cells assessed as superoxide production at 5 uM after 1 hr by DHE dye based fluorescence microscopy; type: functional, cell-based
Summary of the method: (§2)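 HL-60 cells (4 × 10⁵) were cultured 24 h at 37 °C, then given 5 µM for 1 h, with or without 6 h pretreatment with 10 µM L-buthionine-sulfoximine. Dihydroethidium (20 µM) was then added for 20 min at 37 °C. Cells were washed in PBS and superoxide was viewed by fluorescence microscopy. Menadione served as positive control.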

[8] = system: HL-60; assay: Cell cycle arrest in human HL60 cells assessed as accumulation at G2 phase at 1 uM after 48 hrs by propidium iodide staining based flow cytometry (reference value: 12.90%); type: functional
[9] = system: HL-60; assay: Cytotoxicity against BSO pretreated human HL60 cells assessed as cell viability at 1 uM treated 6 hrs after BSO addition measured after 48 hrs by trypan blue exclusion assay; type: functional, cell-based
Summary of the method: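 HL-60 cells were pretreated 6 h with L-buthionine-sulfoximine (10 µM), then exposed to 1.5, 3.0 or 1.0 µM compound for 48 h. Viable cells were counted by trypan blue staining and expressed as percentage of all cells.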

[10] = system: HL-60; assay: Induction of oxidative stress in BSO pretreated human HL60 cells assessed as superoxide production at 5 uM treated 6 hrs after BSO addition measured after 1 hr by DHE dye fluorescence microscopy; type: functional, cell-based; summary of the method: as §2
[11] = system: A2780; assay: Cytotoxicity against human A2780 cells after 48 hrs by MTT assay; type: functional, cell-based; conditions: A2780, 48 h
Summary of the method: (§3)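 HL-60, L1210 and A2780 cells were grown in RPMI 1640 with 10% FBS, penicillin and streptomycin at 37 °C, 5% CO₂; HL-60 and A2780 medium also had 2 mM glutamine. Cells were exposed to 0–30 µM for 48 or 72 h. Viability was read by MTT microculture tetrazolium assay and IC50 was determined.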

[12] = system: Nucleic Acid; assay: Binding affinity to calf thymus DNA assessed as binding constant by spectrofluorimetry based McGhee von Hippel method; type: nucleic-acid assay; conditions: Bos taurus
Summary of the method: (§4)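 Fluorescence titration used compound at 26.7 µM in 0.01 M Tris buffer (pH 7.4, 24 °C). ctDNA was added stepwise from 0 to 32 µM bp at 2 µM intervals until spectra stopped changing. Excitation was 384 nm and emission was read at 410–470 nm. Binding constant K was derived by the McGhee–von Hippel method from Scatchard plot data.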

[13] = system: HL-60; assay: Cell cycle arrest in human HL60 cells assessed as accumulation at sub G0 phase at 0.5 uM after 48 hrs by propidium iodide staining based flow cytometry (reference value: 1.93%); type: functional
[14] = system: HL-60; assay: Cytotoxicity against human HL60 cells after 48 hrs using trypan blue exclusion staining by DCC method; type: functional, cell-based; conditions: HL-60, 48 h
Summary of the method: (§5)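 For trypan blue dye-exclusion direct cell counting, HL-60 cells were seeded at 1 × 10⁵ cells/mL. Compound at 0–10 µM, or 1% DMSO control, was added after 24 h. Viable counts were taken after 24, 48 and 72 h. IC50 (50% inhibition of viability) came from growth curves, as mean ± S.D., n = 3.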

[15] = system: HL-60; assay: Cell cycle arrest in human HL60 cells assessed as accumulation at S phase at 1 uM after 48 hrs by propidium iodide staining based flow cytometry (reference value: 38.96%); type: functional
[16] = system: HL-60; assay: Induction of cell death in human HL60 cells assessed as necrotic cells at 4 uM after 24 hrs by FDA/PI staining based flow cytometer (reference value: 5.87%); type: functional
[17] = system: HL-60; assay: Drug uptake in human HL60 cells at 5 uM after 4 hrs by Hoechst staining based fluorescence microscopy; type: ADME, cell-based; conditions: hl-60, 4 h
Summary of the method: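 HL-60 cells were exposed to 5 µM for 4 h at 37 °C, 5% CO₂, then washed in PBS. Intrinsic blue fluorescence was viewed by optical and fluorescence microscopy. Untreated control cells were stained with Hoechst 33342 (10 µM, 10 min).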

[18] = system: HL-60; assay: Cytotoxicity against human HL60 cells after 72 hrs using trypan blue exclusion staining by DCC method; type: functional, cell-based; conditions: HL-60, 72 h; summary of the method: as §5
[19] = system: HL-60; assay: Cytotoxicity against human HL60 cells after 72 hrs by MTT assay; type: functional, cell-based; conditions: HL-60, 72 h; summary of the method: as §3
[20] = system: Nucleic Acid; assay: Ratio of proflavine K to compound K for calf thymus DNA by spectrofluorimetry based McGhee von Hippel method; type: nucleic-acid assay; conditions: Bos taurus
[21] = system: HL-60; assay: Cytotoxicity against human HL60 cells after 48 hrs by MTT assay; type: functional, cell-based; conditions: HL-60, 48 h; summary of the method: as §3
[22] = system: HL-60; assay: Cell cycle arrest in human HL60 cells assessed as accumulation at G1 phase at 0.5 uM after 48 hrs by propidium iodide staining based flow cytometry (reference value: 48.14%); type: functional
[23] = system: HL-60; assay: Cell cycle arrest in human HL60 cells assessed as accumulation at sub G0 phase at 1 uM after 48 hrs by propidium iodide staining based flow cytometry (reference value: 1.93%); type: functional
[24] = system: HL-60; assay: Cell cycle arrest in human HL60 cells assessed as accumulation at G2 phase at 0.5 uM after 48 hrs by propidium iodide staining based flow cytometry (reference value: 12.90%); type: functional
[25] = Binding affinity to NAC assessed as second order rate constant at 1 mM at pH 6.5 after 10 mins by UV-visible spectrophotometry
Summary of the method: (§6)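 Reaction with N-acetyl-L-cysteine was run in 100 mM Tris/HCl containing 50% DMSO at 25 °C, with final 2c at 20 µM and NAC at 1 mM. pH was 6.0, 6.5 or 7.0. Spectral change was monitored by UV–vis, with the mixture held 10 min. Second-order rate constants k2 (M⁻¹ s⁻¹) are reported.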

[26] = system: HL-60; assay: Decrease in intracellular glutathione level in human HL60 cells at 1 uM after 2 to 24 hrs by spectrophotometric analysis; type: functional, cell-based
[27] = system: HL-60; assay: Induction of cell death in human HL60 cells assessed as late apoptotic cells at 2 uM after 24 hrs by FDA/PI staining based flow cytometer (reference value: 0.01%); type: functional
[28] = Binding affinity to NAC assessed as second order rate constant at 1 mM at pH 7 after 10 mins by UV-visible spectrophotometry; summary of the method: as §6
[29] = system: A2780; assay: Cytotoxicity against human A2780 cells after 72 hrs by MTT assay; type: functional, cell-based; conditions: A2780, 72 h; summary of the method: as §3
[30] = system: L1210; assay: Cytotoxicity against mouse L1210 cells after 48 hrs by MTT assay; type: functional, cell-based; conditions: L1210, 48 h; summary of the method: as §3
[31] = system: Nucleic Acid; assay: Ratio of acridine orange K to compound K for calf thymus DNA by spectrofluorimetry based McGhee von Hippel method; type: nucleic-acid assay; conditions: Bos taurus
[32] = system: A2780; assay: Drug uptake in human A2780 cells at 5 uM after 4 hrs by Hoechst staining based fluorescence microscopy; type: ADME, cell-based; conditions: a2780, 4 h
[33] = system: HL-60; assay: Drug uptake in human HL60 cells at 10 uM after 10 to 60 mins by RP-HPLC analysis; type: ADME, cell-based; conditions: hl-60, 10 µM
Summary of the method: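 HL-60 cells (2 × 10⁶/mL) were exposed to 10 µM for 10 or 60 min, washed twice in PBS and extracted with methanol (1 h, 4 °C). Extract was centrifuged at 6700 × g and injected (20 µL) onto a C18 RP-HPLC column. Mobile phase was methanol/50 mM ammonium formate 80:20, pH 4.5, at 0.5 mL/min and 25 °C, with detection at 370 nm.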

[34] = system: HL-60; assay: Induction of cell death in human HL60 cells assessed as necrotic cells at 2 uM after 24 hrs by FDA/PI staining based flow cytometer (reference value: 5.87%); type: functional
[35] = system: Nucleic Acid; assay: Ratio of daunomycin K to compound K for calf thymus DNA by spectrofluorimetry based McGhee von Hippel method; type: nucleic-acid assay; conditions: Bos taurus
[36] = system: Nucleic Acid; assay: Binding affinity to calf thymus DNA assessed as intercalation at 26.7 uM by fluorometric titration analysis; type: nucleic-acid assay; conditions: Bos taurus; summary of the method: as §4
[37] = system: HL-60; assay: Cell cycle arrest in human HL60 cells assessed as accumulation at S phase at 0.5 uM after 48 hrs by propidium iodide staining based flow cytometry (reference value: 38.96%); type: functional
[38] = system: L1210; assay: Cytotoxicity against mouse L1210 cells after 72 hrs by MTT assay; type: functional, cell-based; conditions: L1210, 72 h; summary of the method: as §3
[39] = system: HL-60; assay: Induction of cell death in human HL60 cells assessed as early apoptotic cells at 4 uM after 24 hrs by FDA/PI staining based flow cytometer (reference value: 3.96%); type: functional
[40] = system: HL-60; assay: Induction of cell death in human HL60 cells assessed as late apoptotic cells at 4 uM after 24 hrs by FDA/PI staining based flow cytometer (reference value: 0.01%); type: functional
[41] = system: Nucleic Acid; assay: Binding affinity to calf thymus DNA assessed as bathochromic shift at 25 uM by UV-visible spectrophotometry; type: nucleic-acid assay; conditions: Bos taurus; summary of the method: as §1
[42] = system: Nucleic Acid; assay: Binding affinity to calf thymus DNA assessed as melting temperature at 5 uM at pH 7.1 by thermal denaturation assay; type: nucleic-acid assay; conditions: Bos taurus
[43] = Binding affinity to NAC assessed as second order rate constant at 1 mM at pH 6 after 10 mins by UV-visible spectrophotometry; summary of the method: as §6
[44] = system: NIH3T3; assay: Cytotoxicity against mouse NIH/3T3 cells after 72 hrs by MTT assay; type: cell-based; conditions: NIH3T3, 72 h

COC(=O)/C=C1\S/C(=N\c2c3ccccc3nc3ccccc23)N(c2ccc(Br)cc2)C1=O
viability at 4 µM [1]: 17.8%
Activity [2]: Active
Activity [3]: 24.2%
viability at 2 µM [4]: 8.46%
Activity [5]: 82.93%
Activity [6]: 68.64%
Activity [7]: Active
Activity [8]: 5.08%
Activity [9]: Active
Activity [10]: Active
IC50 [11]: 12.5 µM
K [12]: 5.89 ×10⁶ /M
Activity [13]: 21.7%
IC50 [14]: 1.6 µM
Activity [15]: 11.99%
Activity [16]: 62.62%
Drug uptake [17]: Active
IC50 [18]: 0.9 µM
IC50 [19]: 1.3 µM
Ratio [20]: 10
IC50 [21]: 1.4 µM
Activity [22]: 51.04%
Activity [23]: 25.85%
Activity [24]: 10.56%
Activity [25]: 3.8 M⁻¹ s⁻¹
Activity [26]: Active
Activity [27]: 0.03%
Activity [28]: 9.9 M⁻¹ s⁻¹
IC50 [29]: 7.7 µM
IC50 [30]: 1.7 µM
Ratio [31]: 10
Drug uptake [32]: Active
Drug uptake [33]: Active
Activity [34]: 22.87%
Ratio [35]: 10
Activity [36]: Active
Activity [37]: 38.4%
IC50 [38]: 3.1 µM
Activity [39]: 19.57%
Activity [40]: 0.01%
Activity [41]: Active
Tm [42]: 81 °C
Activity [43]: 2 M⁻¹ s⁻¹
IC50 [44]: 3.5 µM
